Hits are enriched below; roughly 1.4% of the tested compounds scored in any of these assays.
SIAE inh = human SIAE inhibitors, primary screen, biochemical, fluorescence polarization, FP-Rh probe, 1536-well HTS. actives 0.69% (n = 370,000). AID 1053197, 2014. SIAE FP-Rh probe binding. Sialate O-acetylesterase (Homo sapiens), Q9HAT2. inhibition, % at 9.66 µM;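 active means inhibition above a cutoff: mean of compounds within the control limits plus 3 SD of those, cut at about 17% in these data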
ABHD4 inh = ABHD4 inhibitors, primary screen, biochemical, fluorescence polarization, mouse | (Lyso)-N-acylphosphatidylethanolamine lipase (Mus musculus), Q8VD66 | purified mABHD4, FP-Rh probe fluorescence polarization | inhibition, % at 8.92 µM | actives 0.54% (n = 370,000) | AID 720543, 2013;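 active means inhibition exceeding the mean over every tested compound plus 3 SD, cut at about 30% in these data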
Target sequence (Q8VD66 whole entry, looked up): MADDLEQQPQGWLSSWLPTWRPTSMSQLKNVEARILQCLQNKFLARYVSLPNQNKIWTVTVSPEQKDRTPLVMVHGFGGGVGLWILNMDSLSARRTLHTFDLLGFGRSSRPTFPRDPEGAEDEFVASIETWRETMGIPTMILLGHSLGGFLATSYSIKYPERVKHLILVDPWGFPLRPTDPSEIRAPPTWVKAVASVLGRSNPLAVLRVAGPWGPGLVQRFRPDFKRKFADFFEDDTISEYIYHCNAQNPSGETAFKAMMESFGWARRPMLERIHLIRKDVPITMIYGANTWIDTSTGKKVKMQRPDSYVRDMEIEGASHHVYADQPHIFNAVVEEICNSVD
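Assay system: mABHD4 protein; medium: HEPES pH 7.0, NaCl, Pluronic buffer; dosing: 8.92 µM, single dose; schedule: 45 min + 60 min at 25 °C; signal: FP readout, ex 525 nm / em 598 nm; read-out: normalized percent inhibition of probe labeling; repeats: single replicate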
HTRA1 inhibitor = HTRA1 serine protease inhibitors, primary screen, biochemical, fluorescence polarization, HTS; Q92743; recombinant HTRA1, FP-rhodamine activity-based probe; inhibition, % at 5.96 µM; actives 0.5% (n = 340,000); AID 504803, 2011; in the data active means inhibition above about 36%
RBBP9 inh = human RBBP9 inhibitors, primary screen, biochemical, fluorescence polarization, FP-Rh probe, HTS; Serine hydrolase RBBP9 (Homo sapiens), O75884; recombinant RBBP9; inhibition, % at 7.94 µM; actives 0.2% (n = 220,000);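 active means inhibition above the campaign mean of all tested compounds plus 3 SD, cut at about 14% in these data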
Target sequence (O75884 whole entry, looked up): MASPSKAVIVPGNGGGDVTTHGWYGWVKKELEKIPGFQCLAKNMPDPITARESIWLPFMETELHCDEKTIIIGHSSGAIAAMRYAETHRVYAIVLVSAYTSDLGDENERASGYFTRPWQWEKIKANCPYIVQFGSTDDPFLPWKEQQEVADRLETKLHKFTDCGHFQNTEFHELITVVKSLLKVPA
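Test system: recombinant human RBBP9; Timing: 30 min then 45 min, 25 °C; Detection: fluorescence polarization; Control set: RBBP9 with DMSO as uninhibited control, no-protein wells as full inhibition; Compound dosing: one concentration, 7.94 µM nominal, 0.794% DMSO; Probe or stimulus: FP-Rh activity-based probe, 375 nM before mixing.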
ABHD4 confirm = ABHD4 inhibitors, retest, confirmation, biochemical, fluorescence polarization, mouse; AID 720658, 2013; inhibition, % at 8.92 µM; shares compounds with ABHD4 inh; purified mABHD4, FP-Rh probe fluorescence polarization; actives 55% (n = 1,800);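 active means mean inhibition across replicates above the hit cutoff set in the primary screen, cut at about 30% in these data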
Numbers stand for hits; i = inactive; nt = not tested or not shown; + = active, no number.

SMILES | SIAE inh | ABHD4 inh | HTRA1 inhibitor | RBBP9 inh | ABHD4 confirm
COc1ccc(NC(=O)N(C)C[C@@H]2OCc3cnnn3CCCC(=O)N([C@@H](C)CO)C[C@H]2C)c(OC)c1 | i | i | i | nt | nt
CCc1ccc2c(c1)NC(=O)C2(C)Cc1ccc(C(F)(F)F)nc1 (configuration not stated) | i | i | nt | nt | nt
CCC1CCCCN1C(=O)COC(=O)c1cc(=O)[nH]c2ccccc12 (configuration not stated) | i | i | i | nt | nt
c1ccc(C2OC3c4cccc5cccc(c45)C3N2c2ccccc2)cc1 (configuration not stated) | i | 48 | i | i | i
Cn1c(=O)c2c(nc(SCc3nn[nH]n3)n2Cc2ccccc2F)n(C)c1=O | i | + | i | i | i
Nc1nc(N)c(N=O)c(Nc2ccc(Cl)c(Cl)c2)n1 | i | 31 | nt | nt | 33
CCC(C)c1ccccc1NC(=O)COC(=O)c1ccc(C)c(NC(=O)c2ccco2)c1 (configuration not stated) | i | 49.0 | i | i | i
COC(=O)[C@@]12C[C@@H](CC(=O)NCc3cccc(C(F)(F)F)c3)C(=O)N(CCc3ccc(OC)c(OC)c3)C1=CCC(C)(C)C2 | i | i | nt | nt | nt
O=C(CSc1ccc(-c2ccco2)nn1)c1cccc([N+](=O)[O-])c1 | i | 30.9 | i | i | i
O=C(O)c1ccc(NS(=O)(=O)c2ccc3c(c2)C2C=CCC2C(c2ccccc2F)N3)cc1 (configuration not stated) | i | 42.2 | i | i | i
CCCCNc1c(-c2ccc(SC3CCCCC3)cc2)nc2ccccn12 | i | 44 | i | nt | i
CSc1ccc(CN2CCC(C)(Oc3cnc(Cl)c4ccccc34)C2)cc1 (configuration not stated) | i | i | nt | nt | nt
O=C(NNC(=S)NC1CCCCC1)c1sc2ccccc2c1Cl | i | 31 | i | i | i
COCCNc1nc(-c2ccccc2F)c2sc(-c3ccccc3)cc2n1 | i | i | nt | nt | nt
O=c1c2cc3c(=O)n(-c4ccccc4O)c(=O)c3cc2c(=O)n1-c1ccccc1O | i | 30 | i | i | i
Nc1ccc(O)cc1C(=O)OCC(=O)c1ccc(C2CCCCC2)cc1 | i | 53.5 | i | i | 38.5
CCc1cc(C(=O)N=Nc2c(O)[nH]c3ccc([N+](=O)[O-])cc23)c2ccccc2n1 | i | 40.4 | i | i | 41.4
COc1ccc(NC(=O)/C(C#N)=C/c2cccnc2)c(OC)c1 | i | i | i | nt | nt
Cn1ccc2c(/C=C/c3ccc(F)cc3)cc3c(c21)C1CCC3C1 (configuration not stated) | i | 45 | nt | nt | 38
Cc1ccccc1NC(=O)CC(=O)Nc1ccccc1C | i | i | i | nt | nt
Cc1cc2nc(CCN(C(=S)NCC(C)C)C3CCCC3)[nH]c2cc1C | i | 42.3 | i | i | 48.2
CCCCCc1ccc(OCCCC[n+]2ccc(C)cc2)c(CCCCC)c1 | i | 30.1 | i | i | 35.5
CCN(/C=N/c1sc2c(c1C#N)CCCCC2)CC | i | 32.3 | i | i | 35.0
COc1cc(C(=O)NNC(=O)c2n[nH]c3ccccc23)cc(OC)c1OC | i | i | i | nt | nt
O=C(COC(=O)Cc1ccc(Cl)cc1Cl)NCCC1=CCCCC1 | i | i | i | i | nt
SMILES | SIAE inh | ABHD4 inh | HTRA1 inhibitor | RBBP9 inh | ABHD4 confirm
O=C(O)c1ccc(O)c2ncccc12 | i | i | nt | nt | nt
O=[N+]([O-])c1ccccc1C(=Nc1ccccc1)c1c(O)cc(O)cc1O | i | 30.3 | i | nt | i
COc1cc(O)c2c(c1)OC(C)(C)CC2=O | i | i | i | i | nt
CC1CC(CCN)(c2ccccc2)C(C)CN1C (configuration not stated) | i | i | i | i | nt
NNc1nc2sc3c(c2c(=O)[nH]1)CCc1ccccc1-3 | i | 57.9 | i | i | i
N#C/C(=C\c1cccnc1)C(=O)Nc1ccc(O)cc1F | i | 67.3 | i | nt | i
COc1ccc(-c2sc3cc4c(cc3c2C#CC2(N)CCCCC2)OCO4)cc1 | i | 32 | i | nt | 30
O=C1CC(Nc2ccc(N3CCOCC3)cc2)C(=O)N1CCc1ccccc1 (configuration not stated) | i | 32.7 | i | i | i
Nc1[nH]n2c(=O)cc(-c3ccccc3)nc2c1N=Nc1ccc(S(N)(=O)=O)cc1 | i | 32.3 | i | i | 36.9
COc1ccc(N=C2NC(=O)/C(=C/c3ccco3)S2)cc1 | i | 33.1 | i | i | i
CCc1ccc(Nc2ccc(C(=O)O)cc2[N+](=O)[O-])cc1 | i | 55.3 | i | nt | 68.9
COC(=O)[C@]12C[C@H](CC(=O)NCc3ccc(C)o3)C(=O)N(Cc3ccc4c(c3)OCO4)C1=C[C@H](C(C)(C)C)O[C@@H]2C | i | i | nt | nt | nt
CC(C)c1ccc(NC(=O)Nc2nc(C(N)C3CCCCC3)cs2)cc1 (configuration not stated) | i | 31 | nt | nt | 32
O=C(O)CC(C(=O)O)N1C(=O)/C(=C/C=C/c2ccco2)SC1=S (configuration not stated) | i | 35 | i | i | i
Cc1csc(=O)n1CC(=O)OCc1nnc(-c2ccc(Cl)cc2)o1 | i | 36 | i | nt | i
CCCNC(=O)CNC(=O)c1ccc(C#N)cc1 | i | i | i | nt | nt
O=C1NC(=S)S/C1=C\C=C\c1ccc([N+](=O)[O-])o1 | i | 41.6 | i | i | i
Cc1c(C(=O)NNC(=S)Nc2ccc(S(N)(=O)=O)cc2)oc2ccccc12 | i | i | i | nt | nt
CN(C)C=Nc1nc2c(Br)ccc(Br)c2cc1C(=O)NCC(C)(C)C | i | i | nt | nt | nt
CN(C)c1ccc(N=Nc2ccccc2C(=O)OCC(=O)NCC2CCCCC2)cc1 | i | 42 | i | i | 40
Oc1ccc(/C=N/Nc2nccnc2Cl)c(O)c1 | i | 43 | i | i | 45
CCOC(=O)CC1Sc2ccccc2NC1=S (configuration not stated) | i | i | nt | i | nt
CN(c1ccccc1)c1ccc(/C=C(\CCC(=O)O)c2nc3ccccc3s2)cc1[N+](=O)[O-] | i | 68.6 | i | i | 61.9
COc1ccc(OC)c(CN2C(=O)CN(S(C)(=O)=O)CC2(C)C(=O)NC(C)C)c1 (configuration not stated) | i | i | nt | nt | nt
N#C/C(=C(/O)c1ccc2c(c1)OCO2)c1nc2cc(C(F)(F)F)ccc2s1 | i | 32.8 | i | nt | i
CC(C)(C)/C(O)=C/c1nc2cc(Cl)ccc2oc1=O | i | 31.8 | i | i | i
CC1(C)CC(=O)C/C(=N/Nc2nc3ccccc3s2)C1 | i | 30.2 | i | i | i
